Experimental data as given in ChEMBL document CHEMBL1155286, “Second generation of 2H-benzimidazole 1,3-dioxide derivatives as anti-trypanosomatid agents: synthesis, biological evaluation, and mode of action studies” (Eur J Med Chem, 2009).
Calls of active or inactive are those of the source. The calls are words filed in the database; no cut-off is given here.

What was measured:
Leishmania braziliensis [1] = assay: Antiparasitic activity against Leishmania braziliensis MHOM/BR/00/LTB300 after 5 days by MTT assay; type: functional; details: MHOM/BR/00/LTB300, 120 h, read-out: ID50
Procedure, shortened: (§1)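 Epimastigotes (T. cruzi strains, BHI-Tryptose + 5% FBS, 28 °C) or L. braziliensis LTB300 promastigotes (axenic RPMI + 5% FBS, 28 °C) from exponential culture in 24-well plates; compounds from DMSO stock added for 5 days. Washed in PBS, 0.4 mg/mL MTT at 37 °C for 3 h, formazan dissolved in DMSO, OD595 read. Triplicate per concentration, six growth controls; 1.0–50.0 μM dose-response, ID50 = concentration reducing absorbance ratio to 50%; three independent experiments.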

Leishmania braziliensis [2] = assay: Inhibition of Mitochondrial dehydrogenase in Leishmania braziliensis MHOM/BR/00/LTB300 at 20 uM after 30 to 240 mins by MTT dye reduction assay in relative to control
[3] = Selective index, ratio of ID50 for mouse J774 cells to ID50 for Leishmania braziliensis LTB300
[4] = Cytotoxicity against mouse J774 cells; type: cell-based; details: read-out: ID50 (the source's name)
[5] = Selective index, ratio of ID50 for mouse J774 cells to ID50 for Trypanosoma cruzi Tulahuen 2
Trypanosoma cruzi [6] = assay: Antitrypanosomal activity against Trypanosoma cruzi CL Brener epimastigotes assessed as parasitic cytotoxicity at 25 uM after 5 days by MTT assay; type: functional
Procedure, shortened: (§2)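 Single 25 μM dose for 5 days on exponential-phase epimastigotes in BHI-Tryptose + 5% FBS, 24-well plates; MTT 0.4 mg/mL, 3 h at 37 °C after PBS wash, formazan in DMSO, OD595. PCyt = [[…] (ODd − ODdm)/(ODc − ODcm)] × 100 with medium-only blanks, compound-in-medium blanks and growth controls; three independent experiments.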

Trypanosoma cruzi [7] = assay: Antitrypanosomal activity against Trypanosoma cruzi Tulahuen 2 epimastigotes assessed as inhibition of parasite growth after 5 days; type: functional; details: for IC50: Trypanosoma cruzi, Tulahuen 2, 120 h, read-out: ID50 (the source's name)
Procedure, shortened: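 Stationary-phase (10-day) Tulahuen 2 epimastigotes inoculated at 1×10^6 cells/mL in BHI-Tryptose + 5% FBS, 28 °C, drug added from DMSO stock (final DMSO ≤0.4%; control 0.4% DMSO). Growth followed as A600; inhibition from day-5 vs day-0 absorbance relative to control. ID50 = concentration reducing absorbance ratio to 50%; three independent experiments.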

Trypanosoma cruzi [8] = assay: Decrease of glucose uptake in Trypanosoma cruzi Y epimastigotes after 4 hrs relative to control; type: functional, organism-based
Procedure, shortened: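 Y-strain epimastigotes (80×10^6/mL) washed and resuspended in PBS with 1 mM glucose, exposed 4 h to 20 μM compound from DMSO. Parasite-free supernatant refluxed 1 h with Benedict's reagent; remaining glucose quantified at 700 nm against a calibration curve.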

Trypanosoma cruzi [9] = assay: Antitrypanosomal activity against Trypanosoma cruzi Y epimastigotes after 5 days by MTT assay; type: functional; details: 120 h, read-out: ID50; procedure, shortened: as §1
Trypanosoma cruzi [10] = assay: Antitrypanosomal activity against Trypanosoma cruzi Colombiana assessed as parasitic cytotoxicity at 25 uM after 5 days by MTT assay; type: functional; procedure, shortened: as §2
Trypanosoma cruzi [11] = assay: Antitrypanosomal activity against Trypanosoma cruzi CL Brener epimastigotes after 5 days by MTT assay; type: functional; details: 120 h, read-out: ID50; procedure, shortened: as §1
Trypanosoma cruzi [12] = assay: Antitrypanosomal activity against Trypanosoma cruzi Colombiana after 5 days by MTT assay; details: 120 h, read-out: ID50
Trypanosoma cruzi [13] = assay: Inhibition of Mitochondrial dehydrogenase in Trypanosoma cruzi Y epimastigotes at 20 uM after 30 to 240 mins by MTT dye reduction assay in relative to control
Procedure, shortened: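 Y-strain epimastigotes, 10^6 per well in 500 µL, 20 μM compound, 28 °C for 30–240 min with time-matched untreated controls. MTT (50 µL of 5 mg/mL) added for 4 h more, stopped with acidic isopropanol, A570 read; activity expressed as % of untreated parasites.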

J774 = assay: Cytotoxicity against mouse J774 cells at 100 uM relative to 5-((hydroxyimino)methyl)-2,2-dimethyl-2H-benzo[d]imidazole 1,3-dioxide; type: cell-based; details: j774, 100 µM
Trypanosoma cruzi [14] = assay: Antitrypanosomal activity against Trypanosoma cruzi CL Brener trypomastigotes infected in Vero cells assessed as parasite lysis at 10 uM after 26 hrs relative to untreated control; type: functional
Procedure, shortened: (§3)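 Cell-culture trypomastigotes released from infected Vero cells (37 °C, 5% CO2, 5–7 days), collected by centrifugation and allowed 4 h at 37 °C to swim off. Supernatant parasites exposed to 10.0–50.0 μM for 2–26 h; lysis counted in a Neubauer chamber relative to untreated parasites; three independent experiments.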

Trypanosoma cruzi [15] = assay: Antitrypanosomal activity against Trypanosoma cruzi CL Brener trypomastigotes infected in Vero cells assessed as parasite lysis at 10 uM after 3 hrs relative to untreated control; type: functional; procedure, shortened: as §3
Trypanosoma cruzi [16] = assay: Antitrypanosomal activity against Trypanosoma cruzi CL Brener trypomastigotes infected in Vero cells assessed as parasite lysis at 10 uM after 2 hrs relative to untreated control; type: functional; procedure, shortened: as §3
Trypanosoma cruzi [17] = assay: Reduction of end products excretion levels in Trypanosoma cruzi Y epimastigotes after 2 days by [1H]NMR method; type: functional, organism-based
Procedure, shortened: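 Y-strain epimastigotes treated 2 days with 5 μM compound; culture centrifuged 1500 g, 10 min, 4 °C, parasite-free supernatant stored at −20 °C. Supernatant plus DMF internal standard and D2O run by 1H NMR with water suppression; metabolite peaks confirmed by spiking and standards, compared to untreated and parasite-free medium.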

Trypanosoma cruzi [18] = assay: Antitrypanosomal activity against Trypanosoma cruzi CL Brener trypomastigotes infected in Vero cells assessed as parasite lysis at 10 uM after 22 hrs relative to untreated control; type: functional; procedure, shortened: as §3

Row | Structure (SMILES) | IC50 (Leishmania braziliensis [1]) [µM] | Activity (Leishmania braziliensis [2]) | Ratio [3] | CC50 [4] [µM] | Ratio [5] | Activity (Trypanosoma cruzi [6]) [%] | IC50 (Trypanosoma cruzi [7]) [µM] | Activity (Trypanosoma cruzi [8]) | IC50 (Trypanosoma cruzi [9]) [µM] | Activity (Trypanosoma cruzi [10]) [%] | IC50 (Trypanosoma cruzi [11]) [µM] | IC50 (Trypanosoma cruzi [12]) [µM] | Activity (Trypanosoma cruzi [13]) | Activity (J774) [%] | Activity (Trypanosoma cruzi [14]) [%] | Activity (Trypanosoma cruzi [15]) [%] | Activity (Trypanosoma cruzi [16]) [%] | Activity (Trypanosoma cruzi [17]) | Activity (Trypanosoma cruzi [18]) [%] | ID50 (Trypanosoma cruzi [7]) [µM]
1 | CCCCCCCCCCCCCCCCOP(=O)([O-])OCC[N+](C)(C)C [MILTEFOSINE] | 9 | Active | 15.1 | 136 | – | – | – | – | – | – | – | – | – | – | – | – | – | – | – | –
2 | CC1CS(=O)(=O)CCN1/N=C/c1ccc([N+](=O)[O-])o1 (stereo unspecified) [NIFURTIMOX] | – | – | – | 346 | 44.9 | 90 | 7.7 | inactive | 9.7 | 87 | 4.9 | 3.4 | inactive | – | – | – | – | – | – | –
3 | CCCCCC1(C)[N+]([O-])=c2ccccc2=[N+]1[O-] | > 50 | – | <4.7 | 233 | 43.1 | 88.2 | 5.4 | – | – | 77.1 | – | – | – | 0.01 | – | – | – | – | – | –
4 | [O-][N+]1=c2ccc(Br)cc2=[N+]([O-])C12CCCC2 | 26.7 | Active | 3.7 | 100 | 6.1 | 91.5 | 16.3 | Active | 3.5 | 83.8 | – | – | inactive | 0.82 | 16 | 35 | 0 | Active | 16 | –
5 | CC1(Cc2ccc(Cl)cc2)[N+]([O-])=c2ccccc2=[N+]1[O-] | – | – | – | 55 | 1.4 | – | 40 | – | – | – | – | – | – | 1.42 | – | – | – | – | – | –
6 | CC1(C)[N+]([O-])=c2ccc(/C=C/c3ccc(Cl)cc3)cc2=[N+]1[O-] | – | – | – | 52 | 6.4 | – | 8.1 | – | – | – | – | – | – | 1.48 | – | – | – | – | – | –
7 | COc1ccc(CC2(C)[N+]([O-])=c3ccccc3=[N+]2[O-])cc1 | 35 | – | >11.4 | > 400 | 8 | – | – | – | – | 30.8 | – | – | – | 0.32 | – | – | – | – | – | > 50
8 | COc1ccc2c(c1)=[N+]([O-])C1(CCCC1)[N+]=2[O-] | > 50 | – | <2 | 100 | 4 | 62.6 | 25 | – | 4.9 | 17.3 | – | – | – | 0.89 | – | – | – | – | – | –
9 | [O-][N+]1=c2ccc(/C=N/O)cc2=[N+]([O-])C12CCCC2 | 26.7 | – | 4.9 | 130 | 6.6 | 65.6 | 19.8 | – | 5.7 | 29 | – | – | – | 0.82 | – | – | – | – | – | –
10 | [O-][N+]1=c2cc(Cl)c(Cl)cc2=[N+]([O-])C12CCCC2 | 5.4 | – | 7.2 | 39 | 3.3 | 67.1 | 12 | – | 5.3 | 60.9 | – | – | – | 1.65 | – | – | – | – | – | –
